Source: ChEMBL document CHEMBL3259739, “Synthesis and structure-activity relationship of trisubstituted thiazoles as Cdc7 kinase inhibitors” (Eur J Med Chem, 2014)
Values belong to the molecule of their own block, whether it stands above or below them. Active and inactive are the calls of the source. The rule behind the calls is not given here.

Legend:
[1] = biological target: T1, CDC7/DBF4 (Cell division cycle 7-related protein kinase/Activator of S phase kinase) (Homo sapiens, UniProt O00311); experiment: Inhibition of Cdc7/Dbf4 (unknown origin) using 27 uM of ATP as substrate by AlphaScreen assay; assay type: protein-complex assay
[2] = Mean residence time in Sprague-Dawley rat at 2 mg/kg, iv; assay type: ADME, organism-based; design: dose 2 mg/kg, route intravenous; conditions: in vivo
[3] = biological target: T1, CDC7/DBF4 (Cell division cycle 7-related protein kinase/Activator of S phase kinase); experiment: Inhibition of Cdc7/Dbf4 (unknown origin) using 1 uM of ATP as substrate by AlphaScreen assay; assay type: protein-complex assay
[4] = biological target: T1, CDC7/DBF4 (Cell division cycle 7-related protein kinase/Activator of S phase kinase); experiment: Inhibition of Cdc7/Dbf4 (unknown origin) using 0.111 uM of ATP as substrate by AlphaScreen assay; assay type: protein-complex assay
[5] = biological target: T1, CDC7/DBF4 (Cell division cycle 7-related protein kinase/Activator of S phase kinase); experiment: Inhibition of Cdc7/Dbf4 (unknown origin) using 54 uM of ATP as substrate by AlphaScreen assay; assay type: protein-complex assay
[6] = Cmax in Sprague-Dawley rat at 5 mg/kg, po; assay type: ADME, organism-based; design: dose 5 mg/kg, route oral; conditions: in vivo
[7] = Half life in Sprague-Dawley rat at 2 mg/kg, iv; assay type: ADME, organism-based; design: dose 2 mg/kg, route intravenous; conditions: in vivo
[8] = biological target: T1, CDC7/DBF4 (Cell division cycle 7-related protein kinase/Activator of S phase kinase); experiment: Inhibition of Cdc7/Dbf4 (unknown origin) using 2 uM of ATP as substrate by AlphaScreen assay; assay type: protein-complex assay
Mus musculus [9] = experiment: Toxicity in NCR nude mouse xenografted with human HCT116 cells assessed as appearance of moribund at 150 mg/kg, iv after 6 hrs; assay type: organism-based, HCT-116; design: dose 150 mg/kg, route intravenous; conditions: in vivo
Summary of the method: (§1)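 Female athymic NCR/nu mice bearing subcutaneous HCT-116 xenografts (about 250 mm3) received a single iv dose in 20% HPbCD, 1% HPMC, 1% PluronicF68, pH7 (10 mg/ml); three mice per group. Tolerability was judged by observation over the 1–16 h sampling period.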

[10] = biological target: T1, CDC7/DBF4 (Cell division cycle 7-related protein kinase/Activator of S phase kinase); experiment: Inhibition of Cdc7/Dbf4 (unknown origin) using 0.222 uM of ATP as substrate by AlphaScreen assay; assay type: protein-complex assay
[11] = biological target: T1, CDC7/DBF4 (Cell division cycle 7-related protein kinase/Activator of S phase kinase); experiment: Inhibition of Cdc7/Dbf4 (unknown origin) using 9 uM of ATP as substrate by AlphaScreen assay; assay type: protein-complex assay
[12] = biological target: T1, CDC7/DBF4 (Cell division cycle 7-related protein kinase/Activator of S phase kinase); experiment: Inhibition of Cdc7/Dbf4 (unknown origin) using 0.037 uM of ATP as substrate by AlphaScreen assay; assay type: protein-complex assay
[13] = Fraction unbound in mouse plasma; assay type: ADME, cell-free
[14] = biological target: T1, CDC7/DBF4 (Cell division cycle 7-related protein kinase/Activator of S phase kinase); experiment: Inhibition of Cdc7/Dbf4 (unknown origin) using 0.074 uM of ATP as substrate by AlphaScreen assay; assay type: protein-complex assay
Mus musculus [15] = experiment: Toxicity in NCR nude mouse xenografted with human HCT116 cells at 50 mg/kg, iv; assay type: organism-based, HCT-116; design: dose 50 mg/kg, route intravenous; conditions: in vivo; summary of the method: as §1
Mus musculus [16] = experiment: Inhibition of Cdc7/Dbf4 in NCR nude mouse xenografted with human HCT116 cells assessed as reduction of phosphorylated MCM2 level in tumor at 150 mg/kg, iv after 1 hr; assay type: functional; conditions: HCT-116, 1 h
Summary of the method: (§2)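 Female athymic NCR/nu mice, 4–6 weeks old, bearing subcutaneous HCT-116 xenografts (5 × 10^6 cells in Matrigel) grown to about 250 mm3. Single iv dose formulated in 20% HPbCD, 1% HPMC, 1% PluronicF68, pH7 at 10 mg/ml; three mice per group. Tumors were homogenized in Tris lysis buffer with protease and phosphatase inhibitors. MSD capture with total MCM2 antibody, then phospho-Ser53 or total MCM2 detection by chemiluminescence; inhibition taken from the phospho/total ratio.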

Mus musculus [17] = experiment: Inhibition of Cdc7/Dbf4 in NCR nude mouse xenografted with human HCT116 cells assessed as reduction of phosphorylated MCM2 level in tumor at 50 mg/kg, iv after 16 hrs; assay type: functional, organism-based; design: dose 50 mg/kg; conditions: HCT-116; summary of the method: as §2
Plasma = experiment: Unbound plasma concentration in NCR nude mouse xenografted with human HCT116 cells at 50 mg/kg, iv after 1 hr; assay type: ADME, organism-based, HCT-116; design: dose 50 mg/kg, route intravenous; conditions: in vivo
Summary of the method: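 HCT-116 xenograft NCR/nu mice (three per group) were given a single iv dose in 20% HPbCD, 1% HPMC, 1% PluronicF68, pH7 at 10 mg/ml. Plasma collected at the time points was measured by LC/MS. Values were converted to unbound concentrations using percent plasma protein binding in mouse serum.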

[18] = biological target: T1, CDC7/DBF4 (Cell division cycle 7-related protein kinase/Activator of S phase kinase); experiment: Inhibition of Cdc7/Dbf4 (unknown origin) using 0.012 uM of ATP as substrate by AlphaScreen assay; assay type: protein-complex assay
Summary of the method: (§3)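 AlphaScreen with 6 nM Cdc7/Dbf4 and 10 nM biotinylated His/avitag MCM2 (aa1-467) substrate. Phospho-Ser53 MCM2 detected with antibody-bound Protein A acceptor and streptavidin donor beads. Rates fitted by Michaelis–Menten and double-reciprocal plots.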

Mus musculus [19] = experiment: Inhibition of Cdc7/Dbf4 in NCR nude mouse xenografted with human HCT116 cells assessed as reduction of phosphorylated MCM2 level in tumor at 150 mg/kg, iv after 3 hrs; assay type: functional; conditions: HCT-116, 3 h; summary of the method: as §2
[20] = biological target: T1, CDC7/DBF4 (Cell division cycle 7-related protein kinase/Activator of S phase kinase); experiment: Inhibition of Cdc7/Dbf4 (unknown origin) using 0.025 uM of ATP as substrate by AlphaScreen assay; assay type: protein-complex assay
[21] = AUC (0 to infinity) in Sprague-Dawley rat at 5 mg/kg, po; assay type: ADME, organism-based; design: time infinity, dose 5 mg/kg, route oral; conditions: plasma
[22] = AUC (0 to t) in Sprague-Dawley rat at 5 mg/kg, po; assay type: ADME, organism-based; design: dose 5 mg/kg, route oral; conditions: plasma
HCT-116 = experiment: Induction of aberrant mitosis in human HCT116 cells at 1.25 uM after 72 hrs […]; assay type: functional, cell-based
MDR1 [23] = experiment: Apparent permeability of the compound in pig LLC-PK1 cells expressing MDR1; assay type: ADME, cell-based, Sus scrofa
[24] = biological target: T1, CDC7/DBF4 (Cell division cycle 7-related protein kinase/Activator of S phase kinase); experiment: Inhibition of Cdc7/Dbf4 (unknown origin) using 1.5 uM of ATP as substrate by AlphaScreen assay; assay type: protein-complex assay
Summary of the method: (§4)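 Mechanism-of-action AlphaScreen run with 6 nM Cdc7/Dbf4 and 10 nM biotinylated MCM2 substrate. […] Reaction time was 2 h. Phospho-Ser53 MCM2 was read by antibody-bound acceptor beads with streptavidin donor beads. Rates and Ki were fitted to a competitive inhibition model.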

[25] = biological target: T1, CDC7/DBF4 (Cell division cycle 7-related protein kinase/Activator of S phase kinase); experiment: Inhibition of Cdc7/Dbf4 (unknown origin) using 0.188 uM of ATP as substrate by AlphaScreen assay; assay type: protein-complex assay; summary of the method: as §4
rat MDR1 [26] = experiment: Efflux ratio of permeability of the compound in pig LLC-PK1 cells expressing rat MDR1; assay type: ADME, cell-based, Sus scrofa
[27] = biological target: T1, CDC7/DBF4 (Cell division cycle 7-related protein kinase/Activator of S phase kinase); experiment: Inhibition of Cdc7/Dbf4 (unknown origin) using 0.375 uM of ATP as substrate by AlphaScreen assay; assay type: protein-complex assay; summary of the method: as §4
MDR1 [28] = experiment: Efflux ratio of permeability of the compound in pig LLC-PK1 cells expressing MDR1; assay type: ADME, cell-based, Sus scrofa
[29] = Efflux ratio of permeability of the compound in pig LLC-PK1 cells; assay type: ADME, cell-based, Sus scrofa
rat MDR1 [30] = experiment: Apparent permeability of the compound in pig LLC-PK1 cells expressing rat MDR1; assay type: ADME, cell-based, Sus scrofa
[31] = biological target: CDC7/DBF4 (Cell division cycle 7-related protein kinase/Activator of S phase kinase) (Homo sapiens) (UniProt Q9UBU7+O00311); experiment: Competitive inhibition of Cdc7/Dbf4 (unknown origin) using ATP as substrate by Michaelis-Menton/double-reciprocal plot analysis; assay type: protein-complex assay; summary of the method: as §3
[32] = Apparent permeability of the compound in pig LLC-PK1 cells; assay type: ADME, cell-based, Sus scrofa
[33] = biological target: T1, CDC7/DBF4 (Cell division cycle 7-related protein kinase/Activator of S phase kinase); experiment: Inhibition of Cdc7/Dbf4 (unknown origin) using 3 uM of ATP as substrate by AlphaScreen assay; assay type: protein-complex assay

Structure (SMILES): NC(=O)c1sc(-c2ccnc(N)n2)nc1-c1ccc(Cl)cc1Cl
- IC50 [1]: 44 nM
- MRT [2]: 1.15 h
- IC50 [3]: 10 nM
- IC50 [4]: 29 nM
- IC50 [5]: 86 nM
- Cmax [6]: 13 ng/mL
- half-life [7]: 394 min
- IC50 [8]: 10 nM
- Activity (Mus musculus [9]): Toxic
- IC50 [10]: 35 nM
- IC50 [11]: 18 nM
- IC50 [12]: 63 nM
- fraction unbound [13]: 0.09
- IC50 [14]: 64 nM
- Activity (Mus musculus [15]): Non-toxic
- inhibition in vivo at 150 mg/kg (Mus musculus [16]): 30%
- inhibition (Mus musculus [17]): inactive
- Cp(f) (Plasma): > 1 µM
- IC50 [18]: 17 nM
- inhibition in vivo at 150 mg/kg (Mus musculus [19]): 38%
- IC50 [20]: 40 nM
- AUC(0-inf) [21]: 85.7 ng·h/mL
- AUC(0-t) [22]: 83.3 ng·h/mL
- Activity (HCT-116): Active

- Papp (MDR1 [23]): ≥ 8.9 ×10⁻⁶ cm/s
- IC50 [24]: 318 nM
- IC50 [25]: 547 nM
- efflux ratio (rat MDR1 [26]): 1
- IC50 [27]: 546 nM
- efflux ratio (MDR1 [28]): 1
- efflux ratio [29]: 1
- Papp (rat MDR1 [30]): ≥ 8.9 ×10⁻⁶ cm/s
- inhibition [31]: Active
- Papp [32]: ≥ 8.9 ×10⁻⁶ cm/s
- IC50 [33]: 419 nM
Structure (SMILES): CCOC(=O)c1sc(-c2ccncc2)nc1O
